NR2E3 ag-1 = activates human photoreceptor nuclear receptor NR2E3. Q9Y5X4. GST-NR2E3/biotin-RetCOR TR-FRET, 1536-well. inhibition of corepressor binding, % at 4.78 µM. actives 0.12% (n = 320,000). AID 2300;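 active = percent inhibition above the cutoff of mean plus 3 SD of all tested compounds, set per screening campaign, cut at about 20% in these data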;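 note: 0% = DMSO wells and 100% = biotin wells as full block of FRET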
Target sequence (Q9Y5X4 whole entry, looked up): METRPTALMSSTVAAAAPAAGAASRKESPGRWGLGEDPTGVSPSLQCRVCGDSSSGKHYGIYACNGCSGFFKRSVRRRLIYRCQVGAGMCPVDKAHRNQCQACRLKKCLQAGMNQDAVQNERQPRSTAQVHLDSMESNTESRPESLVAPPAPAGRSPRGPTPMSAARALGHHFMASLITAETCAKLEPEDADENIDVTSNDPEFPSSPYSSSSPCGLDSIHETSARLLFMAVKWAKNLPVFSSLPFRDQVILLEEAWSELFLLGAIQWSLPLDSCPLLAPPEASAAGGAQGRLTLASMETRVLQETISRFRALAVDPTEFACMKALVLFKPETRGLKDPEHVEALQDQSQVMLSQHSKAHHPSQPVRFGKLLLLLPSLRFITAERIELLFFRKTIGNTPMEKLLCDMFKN
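Material: NR2E3–RetCOR corepressor complex / Incubation: Compound–protein incubation for 5 h at 4 °C / Dosing: compound at 4.8 µM, single dose / Detection: time-resolved FRET / Benchmarks: high control biotin, low control 0.6% DMSO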
GalR3 antagonist = blocks the human galanin receptor 3; actives 0.44% (n = 360,000); O60755; inhibition, % at 3 µM; HEK293 GalR3-CNG cAMP membrane potential fluorescence; galR3 body fused to GalR1 C-terminus; AID 651719;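 active = inhibition above the screen-wide average plus 3 SD, cut at about 13% in these data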;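 note: forskolin and galanin both at EC90 stimulate the cells; cAMP rise reported by CNG channel membrane potential dye signal; 0% = forskolin plus galanin with DMSO and 100% = forskolin alone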
Target sequence (O60755 1-299 limits assumed): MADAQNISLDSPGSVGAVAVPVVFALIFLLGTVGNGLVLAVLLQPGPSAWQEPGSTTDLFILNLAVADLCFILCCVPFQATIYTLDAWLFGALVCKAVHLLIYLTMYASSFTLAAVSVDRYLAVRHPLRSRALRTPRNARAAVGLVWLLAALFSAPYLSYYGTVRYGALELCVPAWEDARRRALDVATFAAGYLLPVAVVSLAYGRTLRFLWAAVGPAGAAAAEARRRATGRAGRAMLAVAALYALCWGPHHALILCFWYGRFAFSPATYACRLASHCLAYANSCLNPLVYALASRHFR
NR2E3 ag-2 = agonists of human NR2E3 nuclear receptor; Q9Y5X4; CHO-S Gal4-NCOR/VP16-NR2E3 two-hybrid, luciferase; inhibition of corepressor binding, % at 3.98 µM; actives 0.35% (n = 360,000); AID 602229;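 active = inhibition above the mean of all tested compounds plus 3 SD, cut at about 70% in these data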;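 note: 0% = DMSO with NR2E3 transfected cells and 100% = cells lacking NR2E3 construct; higher means lower luciferase signal from less NR2E3 corepressor binding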
Rev-erbA mod = modulates human Rev-erb alpha binding to DNA; P20393; Rev-erbα–FITC-DNA binding, fluorescence polarization, 90 min; activity, % at 10 µM; actives 0.79% (n = 370,000);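 active = activity above about 14%, limit read from the data; passing the limit was not always enough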;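 note: 0% = DMSO wells with 35 nM protein and 100% = DMSO wells with 750 nM protein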
PG9 Ab binder = small molecules binding HIV-1 gp120 antibody PG9; TR-FRET gp120-PG9 antibody binding; inhibition, % at 6.7 µM; actives 0.43% (n = 360,000); in the data active = inhibition above about 8.5%
PG9 bind confirm = PG9 antibody binding, confirmed; shares compounds with PG9 Ab binder; TR-FRET PG9 antibody binding, biochemical; inhibition, % at 6.7 µM; actives 90% (n = 1,500); in the data active = inhibition above about 9%
PGV04 counter = PGV04 control antibody binding, counter-screen; AID 651604; actives 95% (n = 1,500); shares compounds with PG9 Ab binder; TR-FRET PGV04 antibody-gp120 binding, biochemical; inhibition, % at 6.7 µM; in the data active = inhibition above about 9.5%
* marks the source's active call; other numbers are inactive results. This is a sample that favours compounds with a hit; in the whole collection about 1.8% have one here.

Results for CC1CCCC(NC(=O)COC(=O)c2ccc3ccccc3n2)C1C (centres undefined) ?
NR2E3 ag-1: 0.8; GalR3 antagonist: -5.7; NR2E3 ag-2: -15.7; Rev-erbA mod: -5.1; PG9 Ab binder: 15.1*; PG9 bind confirm: 24.3*; PGV04 counter: 31.6*

How did CCOC(=O)N1CCN(S(=O)(=O)c2ccc(C(=O)Nc3nc4ccc(F)cc4s3)cc2)CC1 do in these assays?
NR2E3 ag-1: -1.1; GalR3 antagonist: -10.6; NR2E3 ag-2: -10.0; PG9 Ab binder: -0.4

Results for COc1ccc(NC(=O)CCn2c(=S)[nH]c3ccccc3c2=O)cc1 ?
NR2E3 ag-1: 1.0; GalR3 antagonist: -1.1; NR2E3 ag-2: 7.2; Rev-erbA mod: 1.8; PG9 Ab binder: 22.1*; PG9 bind confirm: 22.2*; PGV04 counter: 26.7*

What do the screens show for `COC(=O)[C@]12C[C@H](CC(=O)N3CCCC3)C(=O)N(CCC3=CCCCC3)C1=C[C@H](C1CCCC1)O[C@@H]2C`?
Rev-erbA mod: -3.3

What do the screens show for `COc1ccc(NC(C)=O)cc1NC(=O)CSc1nnc(-c2ccncc2)n1C`?
NR2E3 ag-1: 2.8; GalR3 antagonist: -0.8; NR2E3 ag-2: 1.4; Rev-erbA mod: -0.5; PG9 Ab binder: 0.3

Results for Cc1cc(N2C(=O)C(O)=C(C(=O)c3ccco3)C2c2ccc(Cl)cc2)no1 (centres undefined) ?
NR2E3 ag-1: 17.3; GalR3 antagonist: -2.5; NR2E3 ag-2: -2.0; Rev-erbA mod: -2.3; PG9 Ab binder: 16.3*; PG9 bind confirm: 29.7*; PGV04 counter: 40.5*

What do the screens show for `CCc1c(C)nc2c(Br)cccc2c1SCCC#N`?
NR2E3 ag-1: 0.8; GalR3 antagonist: 3.6; NR2E3 ag-2: -28.3; Rev-erbA mod: 12.7; PG9 Ab binder: 9.6*; PG9 bind confirm: 13.4*; PGV04 counter: 19.5*

How did CCn1c(-c2ccsc2)nc2c1c(=O)[nH]c(=O)n2Cc1ccccc1 do in these assays?
NR2E3 ag-1: -2.1; GalR3 antagonist: -5.7; NR2E3 ag-2: 10.6; Rev-erbA mod: 9.8; PG9 Ab binder: 22.2*; PG9 bind confirm: 38.9*; PGV04 counter: 54.3*

What do the screens show for `O=C(Nc1ncc(Cc2ccc(SC(F)F)cc2)s1)c1ccc(OC(F)F)cc1`?
NR2E3 ag-1: -0.1; GalR3 antagonist: 9.9; NR2E3 ag-2: 10.2; Rev-erbA mod: 14.1; PG9 Ab binder: 21.7*; PG9 bind confirm: 12.0*; PGV04 counter: 18.1*

Results for Cc1cccc(-n2c(SCC(N)=O)nc3c(c2=O)C2(CCCC2)Cc2ccccc2-3)c1 ?
NR2E3 ag-1: 11.8; GalR3 antagonist: -10.3; NR2E3 ag-2: 1.2; Rev-erbA mod: -3.5; PG9 Ab binder: 18.7*; PG9 bind confirm: 20.4*; PGV04 counter: 25.5*

What do the screens show for `Cc1cc(N2C(=O)C(O)=C(C(=O)c3ccc(C)o3)C2c2cccs2)no1` (centres undefined)?
NR2E3 ag-1: 18.5; GalR3 antagonist: -6.8; NR2E3 ag-2: 34.6; Rev-erbA mod: 1.7; PG9 Ab binder: 9.6*; PG9 bind confirm: 17.4*; PGV04 counter: 25.5*

What do the screens show for `O=C1C=Cc2cccc3ccc(O)c1c23`?
GalR3 antagonist: -1.7; NR2E3 ag-2: -17.7; Rev-erbA mod: -6.1; PG9 Ab binder: 15.6*; PG9 bind confirm: 19.7*; PGV04 counter: 25.7*

How did O=C1C(=O)N(Cc2cccnc2)C(c2ccccn2)/C1=C(/O)c1ccc(Br)cc1 (centres undefined) do in these assays?
NR2E3 ag-1: 8.0; GalR3 antagonist: -4.8; NR2E3 ag-2: -7.9; Rev-erbA mod: -3.2; PG9 Ab binder: 11.4*; PG9 bind confirm: 18.0*; PGV04 counter: 22.7*

How did O=C(NCc1ccccc1)[C@H]1CCCN1C(=O)[C@H]1CCCN1C(=O)c1cccc(Cl)c1 do in these assays?
GalR3 antagonist: -2.4; Rev-erbA mod: -3.0; PG9 Ab binder: -1.2

How did N#C/C(=C/c1ccc(N2CCCCC2)o1)C(=O)Nc1ccc(Cl)cc1 do in these assays?
NR2E3 ag-1: -0.5; GalR3 antagonist: -5.2; NR2E3 ag-2: -83.3; Rev-erbA mod: 10.4; PG9 Ab binder: -9.8

What do the screens show for `CCc1c(C)nc2ccc(Br)cc2c1SCCC#N`?
NR2E3 ag-1: 13.1; GalR3 antagonist: -1.1; NR2E3 ag-2: -28.1; Rev-erbA mod: 5.1; PG9 Ab binder: 11.2*; PG9 bind confirm: 13.3*; PGV04 counter: 19.7*

What do the screens show for `CC1(C)Cc2nc3sc4c(SCC(=O)NCc5ccccc5)ncnc4c3cc2CO1`?
NR2E3 ag-1: 10.5; GalR3 antagonist: 0.0; NR2E3 ag-2: -150.6; Rev-erbA mod: -2.8; PG9 Ab binder: 48.4*; PG9 bind confirm: 86.2*; PGV04 counter: 87.9*

How did COc1ccc(-n2ncc3c(=O)n(CC(=O)Nc4ccc5c(c4)OCCO5)cnc32)cc1 do in these assays?
NR2E3 ag-1: 4.4; GalR3 antagonist: 3.5; NR2E3 ag-2: 5.0; Rev-erbA mod: 21.8; PG9 Ab binder: 11.7*; PG9 bind confirm: 19.1*; PGV04 counter: 22.6*

How did Cc1ccc(C(=O)Nc2nnc(NC(=S)Nc3ccccc3)s2)cc1 do in these assays?
NR2E3 ag-1: 4.5; GalR3 antagonist: -0.1; NR2E3 ag-2: -110.5; Rev-erbA mod: 14.2; PG9 Ab binder: 12.0*; PG9 bind confirm: 16.4*; PGV04 counter: 20.2*

What do the screens show for `c1ccc(-n2ncc3c(NCc4ccc5c(c4)OCO5)ncnc32)cc1`?
NR2E3 ag-1: -1.4; GalR3 antagonist: -3.0; NR2E3 ag-2: -31.9; Rev-erbA mod: 1.1; PG9 Ab binder: 1.5

Results for C[C@@H]1C[C@@H]2OC(=O)[C@]3(C)[C@H]2[C@@H](OC3(C)O)[C@]2(C)C(=O)C=C[C@H]12 (some centres undefined) ?
NR2E3 ag-1: 0.3; GalR3 antagonist: 0.4; NR2E3 ag-2: 17.2; Rev-erbA mod: -1.2; PG9 Ab binder: -0.9

Results for COc1cccc(Nc2nc3cc(OC)ccc3cc2C#N)c1 ?
NR2E3 ag-1: 3.9; GalR3 antagonist: -7.4; NR2E3 ag-2: -15.4; Rev-erbA mod: 23.7; PG9 Ab binder: 13.4*; PG9 bind confirm: 23.9*; PGV04 counter: 24.6*

Results for Cc1csc2c(=O)sc(NC(=O)c3ccco3)nc12 ?
NR2E3 ag-1: -0.5; GalR3 antagonist: -3.6; NR2E3 ag-2: 4.8; Rev-erbA mod: -4.2; PG9 Ab binder: 37.4*; PG9 bind confirm: 48.6*; PGV04 counter: 78.0*

Results for CCc1cc(-c2n[nH]c(C)c2-c2nc(C)cs2)c(O)cc1OC ?
NR2E3 ag-1: 4.0; GalR3 antagonist: -4.1; NR2E3 ag-2: -34.2; Rev-erbA mod: -0.1; PG9 Ab binder: -2.9

Results for Cc1ccccc1CN1CCCCC(NC(=O)c2cccc(C(F)(F)F)c2)C1=O (centres undefined) ?
Rev-erbA mod: -1.6

Results for O=C(OCCN1CCCC12CCC(c1ccccc1)CC2)c1ccccc1 (centres undefined) ?
Rev-erbA mod: 1.6

How did COc1ccc2[nH]c(=O)c(CN(C3CCCCC3)C(c3nnnn3Cc3ccco3)C(C)C)cc2c1 (centres undefined) do in these assays?
NR2E3 ag-1: 3.3; NR2E3 ag-2: -34.4
